# In ChEMBL document CHEMBL3779787, “Amorfrutin C Induces Apoptosis and Inhibits Proliferation in Colon Cancer Cells through Targeting Mitochondria” (J Nat Prod, 2016):
# Calls of active or inactive are those of the source. No cut-off for these calls is given here.
# Tests used:
# HT-29 [1] = assay: Induction of apoptosis in human HT-29 cells assessed as increase in caspase 3/7 activity at 30 uM after 2 hrs by luminescent assay relative to control; format: functional
# How it was run: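 HT-29 cells exposed to compound 2 h; effector/initiator caspase enzymatic activity measured by luminescent assays, normalized to control treatment; means ± SEM, n = 4.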
# T84 = assay: Antiproliferative activity against human T84 cells assessed as cellular DNA content after 96 hrs by CyQUANT NF fluorescence assay relative to control; format: functional
# How it was run: (§1)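 Cells seeded at 750 (HT-29), 250 (PC-3) or 900 (T84, MCF7) cells/well, treated next day with concentration series for 72 h (HT-29, PC-3) or 96 h (T84, MCF7). Relative cell number from cellular DNA content by fluorescent DNA-binding dye. Variable-slope fit; efficiency = maximal inhibition (100% − Bottom) vs untreated; IC50 relative to the compound's own maximal efficiency.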
# MCF7 = assay: Antiproliferative activity against human MCF7 cells assessed as cellular DNA content after 96 hrs by CyQUANT NF fluorescence assay relative to control; format: functional; how it was run: as §1
# HT-29 [2] = assay: Upregulation of p27/Kip1 expression in human HT-29 cells at 10 uM after 48 hrs by immunoblotting method; format: functional, cell-based
# How it was run: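 HT-29 cells exposed 48 h to 10 μM compound. Whole-cell protein lysates probed for cell-cycle modulators by immunoblotting.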
# HT-29 [3] = assay: Downregulation of CDK6 expression in human HT-29 cells at 10 uM after 48 hrs by immunoblotting method; format: functional, cell-based
# How it was run: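 HT-29 exposed to 10 μM for 48 h; whole-cell lysates immunoblotted for the indicated proteins (total and cleaved PARP for the apoptosis line).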
# HT-29 [4] = assay: Induction of apoptosis in human HT-29 cells assessed as increase in cleaved caspase 3 at 30 uM after 6 hrs by DAPI staining-based fluorescence microscopy; format: functional, cell-based
# How it was run: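 HT-29 on coverslips treated 30 μM for 6 h, fixed in 4% formaldehyde, permeabilized with 0.3% Triton X-100, blocked in goat serum. Anti-cleaved caspase 3 (1:200) overnight at 4 °C, then Alexa Fluor 488 secondary (1:1000) 1 h. DAPI counterstain; imaged by fluorescence microscopy.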
# [5] = biological target: T1, Peroxisome proliferator-activated receptor alpha (Homo sapiens, UniProt Q07869); assay: Competitive binding affinity to PPARalpha (unknown origin) by TR-FRET assay
# T1 sequence (Q07869 whole entry): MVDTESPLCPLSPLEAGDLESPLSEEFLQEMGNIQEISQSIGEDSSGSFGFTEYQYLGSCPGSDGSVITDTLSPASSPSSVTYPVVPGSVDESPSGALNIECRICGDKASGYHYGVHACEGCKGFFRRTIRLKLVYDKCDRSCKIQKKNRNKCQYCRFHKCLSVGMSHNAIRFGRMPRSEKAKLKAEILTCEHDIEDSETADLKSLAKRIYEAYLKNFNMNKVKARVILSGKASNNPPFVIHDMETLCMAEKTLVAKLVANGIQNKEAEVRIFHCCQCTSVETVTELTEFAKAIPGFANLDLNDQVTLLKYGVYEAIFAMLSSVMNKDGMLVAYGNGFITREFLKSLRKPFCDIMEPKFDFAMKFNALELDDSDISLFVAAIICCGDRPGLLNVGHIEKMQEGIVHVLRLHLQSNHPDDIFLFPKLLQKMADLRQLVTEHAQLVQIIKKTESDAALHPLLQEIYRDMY
# [6] = biological target: T2, Peroxisome proliferator-activated receptor delta (Homo sapiens, UniProt Q03181); assay: Competitive binding affinity to PPARbeta/delta (unknown origin) by TR-FRET assay
# T2 sequence (Q03181 whole entry): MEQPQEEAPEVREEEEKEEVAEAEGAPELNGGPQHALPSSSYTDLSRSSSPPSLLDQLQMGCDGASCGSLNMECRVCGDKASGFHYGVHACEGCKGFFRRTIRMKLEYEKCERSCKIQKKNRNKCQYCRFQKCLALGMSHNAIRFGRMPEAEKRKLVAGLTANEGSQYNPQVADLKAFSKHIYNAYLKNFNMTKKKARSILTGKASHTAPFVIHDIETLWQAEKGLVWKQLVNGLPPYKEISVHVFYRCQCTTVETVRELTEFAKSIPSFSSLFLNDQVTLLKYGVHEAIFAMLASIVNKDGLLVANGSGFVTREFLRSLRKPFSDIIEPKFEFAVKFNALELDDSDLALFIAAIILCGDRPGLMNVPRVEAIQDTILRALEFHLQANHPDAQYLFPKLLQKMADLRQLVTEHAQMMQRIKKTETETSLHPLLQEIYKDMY
# HT-29 [7] = assay: Induction of apoptosis in human HT-29 cells at 30 uM after 24 hrs by annexin V-FLUOS/propidium iodide staining-based flow cytometry in presence of PPAR siRNA; format: functional, cell-based
# How it was run: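 HT-29 transfected with PPARα/β/δ/γ siRNA pool (10 nM each) or 30 nM nonspecific siRNA, seeded 150 000 cells/well. After 48 h, 30 μM compound added for a further 24 h. Phosphatidylserine externalization by annexin V flow cytometry; means ± SEM, n = 6.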
# HT-29 [8] = assay: Induction of ROS generation in human HT-29 cells at 30 uM by CM-H2DCFDA staining-based fluorescence assay in presence of N-acetylcysteine; format: functional, cell-based
# How it was run: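 HT-29 (15 000 cells/well) loaded with 50 μM CM-H2DCFDA in PBS for 30 min at 37 °C, washed, then 60 min in phenol red-free DMEM/F-12. 30 μM compound added alone or with NAC 1 mM, GSH 2.5 mM, D3T 25 μM, α-tocopherol 50 μM or ascorbic acid 500 μM. Fluorescence 485/530 nm read kinetically at 37 °C for 22 h; area under curve; means ± SEM, n = 7.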
# HT-29 [9] = assay: Induction of apoptosis in human HT-29 cells at 30 uM after 24 hrs by annexin V-FLUOS/propidium iodide staining-based flow cytometry in presence of N-acetylcysteine; format: functional, cell-based
# How it was run: (§2)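 HT-29 treated 24 h with 30 μM with or without antioxidant (NAC 1 mM, D3T 25 μM). Apoptosis by annexin V/propidium iodide flow cytometry; means ± SEM, n = 3.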
# HT-29 [10] = assay: Induction of apoptosis in human HT-29 cells at 30 uM after 24 hrs by annexin V-FLUOS/propidium iodide staining-based flow cytometry in presence of 3H-1,2-dithiole-3-thione; format: functional, cell-based; how it was run: as §2
# HT-29 [11] = assay: Induction of apoptosis in human HT-29 cells at 30 uM after 24 hrs by annexin V-FLUOS/propidium iodide staining-based flow cytometry in presence of cyclosporine A; format: functional, cell-based
# How it was run: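 For 24 h, HT-29 cells were exposed to 30 μM compound with or without cyclosporin A (2 μM). Apoptosis and necrosis were scored by annexin V-FLUOS/propidium iodide flow cytometry. Means ± SEM, n = 3.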
# HT-29 [12] = assay: Induction of apoptosis in human HT-29 cells assessed as increase in phosphatidylserine externalization at 10 uM after 48 hrs by flow cytometry in presence of alphaFas; format: functional, cell-based
# How it was run: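 HT-29 exposed 48 h to 10 μM compound, αFAS (10 ng/mL), TRAIL (30 ng/mL) or combinations. Phosphatidylserine externalization by annexin V flow cytometry. Expected combination effects from Bliss independence; means ± SEM, n = 4.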
structure (smiles),measurement,setting,value
COc1c(CC=C(C)C)c(O)c(C(=O)O)c(CCc2ccccc2)c1CC=C(C)C,fold change (FC),HT-29 [1],2
same,Efficacy,T84,99%
same,Efficacy,MCF7,92%
same,Activity,HT-29 [2],Active
same,Activity,HT-29 [3],Active
same,Activity,HT-29 [4],Active
same,Ki,[5],9.1 µM
same,Ki,[6],5.2 µM
same,Activity,HT-29 [7],Active
same,Activity,HT-29 [8],inactive
same,Activity,HT-29 [9],Active
same,Activity,HT-29 [10],Active
same,Activity,HT-29 [11],Active
same,Activity,HT-29 [12],Active
